≈ marks a conversion by molar mass, not a printed value.
Tests used:
[1] = test system: Mycobacterium tuberculosis; assay: Antimycobacterial activity against Mycobacterium tuberculosis H37Rv after 24 hrs by tetrazolium microplate assay; format: functional
Method in brief: (§1)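 TEMA broth microdilution; inoculum from 20–30-day-old slant growth suspended in Tween 80/0.2% BSA, adjusted to McFarland No. 1, final ca. 1.2 × 10⁶ CFU/mL. Compound mixed 1:1 with inoculum, DMSO solvent control; sealed plates incubated 37 °C 5 days, then MTT/Tween 80 added, 24 h 37 °C; yellow-to-purple colour change read. MIC = lowest concentration giving 100% inhibition; means of 3 or 4 replicates.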

[2] = test system: Mycobacterium tuberculosis; assay: Antimycobacterial activity against Mycobacterium tuberculosis isolate 02TBDM039EP097 after 24 hrs by tetrazolium microplate assay; format: functional; conditions: isolate 02TBDM039EP097, 24 h; method in brief: as §1

Compound | MIC [1] [µg/mL] | MIC [2] [µg/mL]
CC1(C)O[C@]23[C@H](O)[C@H]1[C@H](O)[C@H](O)[C@]2(C)[C@@H](O)CC[C@]3(C)O | > 25 | > 25
CC(=O)O[C@H]1[C@@H]2[C@@H](OC(=O)c3cccnc3)[C@]3(OC2(C)C)[C@H](C)CC[C@H](OC(C)=O)[C@@]3(C)[C@H]1OC(=O)c1ccccc1 | > 25 | 25 (≈ 43.1 µM)
CC(=O)O[C@H]1[C@@H]2[C@@H](O)[C@]3(OC2(C)C)[C@H](C)CC[C@H](OC(C)=O)[C@@]3(C)[C@H]1OC(=O)c1ccccc1 | > 25 | > 25
CC(=O)O[C@H]1CC[C@](C)(O)[C@]23OC(C)(C)[C@H]([C@H](O)[C@H](OC(=O)c4ccccc4)[C@]12C)[C@H]3OC(C)=O | > 25 | > 25
CC(=O)O[C@@H]1[C@@H]2[C@@H](OC(=O)c3ccccc3)[C@@]3(OC2(C)C)[C@@](C)([C@@H](OC(C)=O)CC[C@]3(C)O)[C@H]1OC(=O)c1ccccc1 | > 25 | 12.5 (≈ 21 µM)
CC(=O)O[C@H]1CC[C@](C)(O)[C@]23OC(C)(C)[C@H]([C@H](OC(=O)[C@H](O)[C@@H](O)c4ccccc4)[C@H](OC(=O)c4ccccc4)[C@]12C)[C@H]3O | > 25 | > 25
CC(=O)O[C@@H]1[C@@H]2[C@@H](OC(=O)c3cccnc3)[C@@]3(OC2(C)C)[C@@](C)([C@@H](OC(C)=O)CC[C@]3(C)O)[C@H]1OC(=O)c1ccccc1 | > 25 | > 25
CC(=O)O[C@H]1[C@@H]2[C@@H](OC(C)=O)[C@@]3(OC2(C)C)[C@@](C)([C@@H](OC(C)=O)CC[C@]3(C)O)[C@H]1OC(C)=O | > 25 | > 25
CC(=O)O[C@H]1[C@@H]2[C@@H](OC(C)=O)[C@@]3(OC2(C)C)[C@@](C)([C@@H](OC(C)=O)CC[C@]3(C)O)[C@H]1O | > 25 | > 25
CC(=O)O[C@H]1[C@@H]2[C@@H](O)[C@@]3(OC2(C)C)[C@@](C)([C@@H](OC(C)=O)CC[C@]3(C)O)[C@H]1O | > 25 | > 25
CC(=O)O[C@H]1CC[C@@H](C)[C@]23OC(C)(C)[C@H]([C@H](OC(=O)/C=C\c4ccccc4)[C@H](OC(=O)c4ccccc4)[C@]12C)[C@H]3O | > 25 | 25 (≈ 44.4 µM)
CC(=O)O[C@H]1CC[C@](C)(O)[C@]23OC(C)(C)[C@H]([C@H](OC(=O)/C=C\c4ccccc4)[C@H](OC(=O)c4ccccc4)[C@]12C)[C@H]3O | > 25 | > 25
CC(=O)O[C@H]1[C@@H]2[C@@H](OC(=O)c3ccccc3)[C@@]3(OC2(C)C)[C@@](C)([C@@H](OC(C)=O)CC[C@]3(C)O)[C@H]1OC(=O)c1ccccc1 | > 25 | > 25
CC(=O)O[C@H]1[C@@H]2[C@@H](OC(=O)c3cccnc3)[C@@]3(OC2(C)C)[C@@](C)([C@@H](OC(C)=O)CC[C@]3(C)O)[C@H]1OC(=O)c1ccccc1 | > 25 | > 25
CC(=O)O[C@H]1CC[C@@H](C)[C@]23OC(C)(C)[C@H](C[C@H](OC(=O)/C=C/c4ccccc4)[C@]12C)[C@H]3OC(C)=O | > 25 | 12.5 (≈ 25.8 µM)
CC(=O)O[C@H]1CC[C@@H](C)[C@]23OC(C)(C)[C@H](C[C@H](OC(=O)/C=C/c4ccccc4)[C@]12C)[C@H]3O | > 25 | 25 (≈ 56.5 µM)
CC(=O)O[C@H]1[C@@H](O)C[C@](C)(O)[C@]23OC(C)(C)[C@H]([C@H](OC(=O)/C=C/c4ccccc4)[C@H](OC(=O)c4ccccc4)[C@]12C)[C@H]3O | > 25 | > 25
CC(=O)O[C@H]1CC[C@@H](C)[C@@]23C[C@@H](C[C@H](OC(=O)/C=C/c4ccccc4)[C@]12C)C(C)(C)O3 | > 25 | > 25
CC(=O)O[C@H]1[C@@H]2[C@@H](OC(=O)c3ccccc3)[C@@]3(OC2(C)C)[C@](C)([C@H]1OC(=O)c1ccccc1)[C@@H](OC(C)=O)[C@@H](O)C[C@]3(C)O | > 25 | > 25
CC(=O)O[C@H]1CC[C@@H](C)[C@]23OC(C)(C)[C@H]([C@H](OC(=O)/C=C/c4ccccc4)[C@H](OC(=O)c4ccccc4)[C@]12C)[C@H]3O | > 25 | 12.5 (≈ 22.2 µM)
CC(=O)O[C@H]1CC[C@](C)(O)[C@]23OC(C)(C)[C@H]([C@H](OC(=O)/C=C/c4ccccc4)[C@H](OC(=O)c4ccccc4)[C@]12C)[C@H]3O | > 25 | 12.5 (≈ 21.6 µM)
CC(=O)O[C@H]1CC[C@@H](C)[C@]23OC(C)(C)[C@H](C[C@H](OC(=O)c4ccccc4)[C@]12C)[C@H]3OC(=O)c1ccccc1 | > 25 | 6.2 (≈ 11.9 µM)
CC(=O)O[C@H]1CC[C@](C)(O)[C@]23OC(C)(C)[C@H]([C@H](OC(=O)/C=C/c4ccccc4)[C@H](OC(=O)c4ccccc4)[C@]12C)[C@H]3OC(C)=O | > 25 | 12.5 (≈ 20.1 µM)
NNC(=O)c1ccncc1 [ISONIAZID] | 0.125 (≈ 0.911 µM) | 4 (≈ 29.2 µM)
CC(=O)O[C@H]1CC[C@](C)(O)[C@]23OC(C)(C)[C@H]([C@H](O)[C@H](OC(=O)c4ccccc4)[C@]12C)[C@H]3O [REISSANTIN D] | > 25 | > 25
CO[C@H]1/C=C/O[C@@]2(C)Oc3c(C)c(O)c4c(O)c(c(/C=N/N5CCN(C)CC5)c(O)c4c3C2=O)NC(=O)/C(C)=C\C=C\[C@H](C)[C@H](O)[C@@H](C)[C@@H](O)[C@@H](C)[C@H](OC(C)=O)[C@@H]1C [RIFAMPIN] | 0.063 (≈ 0.0766 µM) | > 16

Reference: ChEMBL document CHEMBL1795283, “Dihydro-β-agarofuran sesquiterpenes isolated from Celastrus vulcanicola as potential anti-Mycobacterium tuberculosis multidrug-resistant agents” (2011)
